Published values collected from several papers.
Target: Serine/threonine-protein kinase pim-3 (PIM3, Homo sapiens, UniProt Q86V86)

Structure (SMILES) | assay | conditions | endpoint | result
Cc1ccc(C(=O)Nc2ccc(CN3CCN(C)CC3)c(C(F)(F)F)c2)cc1C#Cc1cnc2cccnn12 | enzyme activity, inhibitor | 23.5 nM | remaining activity | 100%
Nc1ncnc2occ(-c3ccc(NC(=O)Nc4cc(C(F)(F)F)ccc4F)cc3)c12 | cell-free assay, inhibitor | 20 µM | remaining signal | 79%
Cc1cc(NC(=O)c2cccc3cc(-c4cccc5[nH]nc(N)c45)ccc23)ccc1F | enzyme activity, inhibitor | 0.1 µM | activity vs control | 113%
CC/C(=N\NC(=O)NCc1cccc(O)c1)c1ccc(O)c(C)c1O | enzyme activity, inhibitor | 0.1 µM | inhibition | 4.6%
CC(C)(C)C(=O)c1sc(NC2CCCCC2)nc1N | enzyme activity, inhibitor | 10 µM | remaining activity | 82%
COc1cc(Nc2cnc(C#N)c(O[C@H](C)CN(C)C)n2)ncc1-c1cnn(C)c1 | enzyme activity, inhibitor, radiometric | 1 µM | remaining activity | 58%
O=C(O)[C@@H]1[C@@H](Cn2nnc3ccccc3c2=O)CC[C@H]1C(=O)c1ccc(OCCC2CCOCC2)cc1 | cell-free assay, competition with immobilised ligand | 1 µM | remaining binding | 84%
CCN(CC)CCNC(=O)c1c(C)[nH]c(/C=C2\C(=O)Nc3ccc(F)cc32)c1C | enzyme activity, inhibitor | 0.3 µM | inhibition | -17%
CCCS(=O)(=O)Nc1ccc(F)c(C(=O)c2c[nH]c3ncc(-c4ccc(Cl)cc4)cc23)c1F | enzyme activity, inhibitor | 1 µM | inhibition | < 10%
FC(F)(F)c1ccc2c(c1)nc(-c1cccnc1)n2C1CC1 | cell-free assay, competition with immobilised ligand | 1 µM | remaining binding | 100%
Cn1c2c(c3ccc(Cl)c(Cl)c31)C(C#N)C1(CCNCC1)NC2=O (racemic) | thermal stability, DSF | 10 µM | ΔTm | > 8 °C
CC(=O)N1CCC(c2ccc(C(=O)NC3=NCCN3)cc2C(F)(F)F)CC1 | cell-free assay, competition with immobilised ligand | 1 µM | remaining binding | 100%
CC(C)(C)c1nc(-c2cccc(NS(=O)(=O)c3c(F)cccc3F)c2F)c(-c2ccnc(N)n2)s1 | enzyme activity, inhibitor, radiometric | 1 µM | remaining activity | 100%
COc1cc(Nc2c(C#N)cnc3cc(OCCCN4CCN(C)CC4)c(OC)cc23)c(Cl)cc1Cl | cell-free assay | 0.5 µM | remaining signal | 97.7%
CC(C)(O)[C@H]1CC[C@H](Nc2ccc3ncc(-c4cccc(C(F)(F)F)c4)n3n2)CC1 | enzyme activity, inhibitor | 1 µM | remaining activity | 3.14%
Oc1cccc(-c2nc(N3CCOCC3)c3oc4ncccc4c3n2)c1 | enzyme activity, inhibitor | 10 µM | remaining activity | 41%
O=C(NCc1ncc(C(F)(F)F)cc1Cl)c1ccc2c(c1)C1(CCS(=O)(=O)CC1)[C@H](C1CC1)N2S(=O)(=O)c1ccc(F)cc1 | cell-free assay, competition with immobilised ligand | 1 µM | remaining binding | 100%
CS(=O)(=O)Nc1cccc(-c2csc(NC(=O)CSc3nc4nccnc4c(=O)n3CCc3ccccc3)n2)c1 | enzyme activity, inhibitor | 10 µM | inhibition | 1%
COc1cc2c(N3CCN(C(=O)Nc4ccc(OC(C)C)cc4)CC3)ncnc2cc1OCCCN1CCCCC1 | cell-free assay | 0.5 µM | remaining signal | 100%
Cc1noc([C@H]2C[C@@H](c3ccc(C(F)(F)F)cc3)CN(C(=O)N3CCS(=O)(=O)C3)C2)n1 | cell-free assay, competition with immobilised ligand | 1 µM | remaining binding | 91%
O=C1NC(=O)c2cc(Nc3ccc(F)cc3)c(Nc3ccc(F)cc3)cc21 | cell-free assay | 0.5 µM | remaining signal | 105%
Cc1cc(C)c(-n2ccn3nc(-c4cccnc4)cc23)cc1NC(=O)c1cc(C#N)cc(S(F)(F)(F)(F)F)c1 | cell-free assay, competition with immobilised ligand | 0.1 µM | remaining binding | 83.1%
O=C(Nc1cnn(-c2csc(C(=O)NC3COC3)c2)c1)Nc1ccccc1Cl | enzyme activity, inhibitor | 5 µM | remaining activity | 61.2%
CN(C)C(=O)Cn1cc(-c2nc([C@@](C)(c3ccc(-c4cnc(N)nc4)cc3)C3CC3)no2)cn1 | cell-free assay, competition with immobilised ligand | 1 µM | remaining binding | 96%
Nc1nc(Nc2ccccc2)sc1C(=O)c1c(F)cccc1F | enzyme activity, inhibitor | 10 µM | remaining activity | 69%
CC1=C(C#N)C(c2ccc3c(c2)c(NC(=O)c2ccccc2C)nn3C)C(C#N)=C(C)N1 | cell-free assay, competition with immobilised ligand | 1 µM | remaining binding | 100%
CNC(=O)c1cc(Oc2ccc(NC(=O)Nc3ccc(Cl)c(C(F)(F)F)c3)cc2)ccn1 | enzyme activity, inhibitor | 10 µM | inhibition | -16%
